b-catenin transl: modulators of beta-catenin nuclear translocation, primary screen, imaging, HeLa cells, immunofluorescence, high-content; nuclear translocation activity, % at 5 µM; hit rate 0.3% among 190,000;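 active = nuclear translocation activity above 50% at 5 µM, with a well cell count of 50 or more; inconclusive = wells under 50 cells across six images, flagged as toxic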;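 note: per-cell ratio of nuclear to cytoplasmic median beta-catenin stain intensity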
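Technique: fluorescence imaging of beta-catenin antibody stain plus DAPI / Material: human HeLa cell line / Incubation: compound treatment 24 h, 37°C, 5% CO2 / Read-out basis: % activation of per-cell nuclear versus cytoplasmic median beta-catenin signal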
MT stabilizer: microtubule stabilizers in HeLa cells, primary screen, imaging, high-content imaging | hit rate 0.83% among 200,000 | % tubulin-high responders, % at 10 µM | AID 2205, 2009 | HeLa tubulin immunostaining HCS, 24 h; share of cells brighter than vehicle mean+2SD;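 active = plate Z-score above 3 for both tubulin-high and condensed-nucleus cell shares, with cell loss under 80%, at 10 µM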;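 note: anti alpha tubulin signal scored within the nucleus-defined area of each cell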
Dynein transport: inhibitors of GR-EGFP nuclear translocation, primary screen, dynein cargo transport inhibitor project, imaging, high-content, 3617.4 mouse cells. test concentration mostly 20 µM; stimulated with dexamethasone, 1 µM; stronger effect = lower value. z-score, hits read low. hit rate 0.47% among 220,000. AID 1381, 2008;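 active = plate z-score of nuclear minus cytoplasmic receptor signal below a set negative limit, without overly bright fluorescence or cell loss, cut at about -3.5 in these data, passing the limit was not always enough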;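 note: z-score of nuclear minus cytoplasmic ring GR-EGFP intensity difference per well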
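Medium: Induction medium lacking tetracycline, stripped serum | Probe or stimulus: 1.0 µM final dexamethasone stimulus | Schedule: 48 h induction, then 1 h compound, then 30 min agonist, 37 °C | Signal: Automated 10x imaging of fixed Hoechst-stained cells | Evaluation: Per-cell GR-EGFP intensity, nucleus versus surrounding cytoplasmic ring, well-averaged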
L major viab: Leishmania major promastigote growth inhibition, primary screen; AID 1063, 2008; hit rate 9% among 200,000; inhibition, % at 10 µM; Leishmania major promastigotes, resazurin fluorescence viability; in the data active = inhibition above about 50%;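 note: promastigotes grown with compound for 44 hours at 28 °C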
HSV augment: enhancers of HSV replication in host cells, fold increase, host cell viability; HSV replication augmentation in cells; maximum fold increase; hit rate 0.005% among 220,000; AID 1956, 2009; in the data active = maximum fold increase above about 1.5; inconclusive = no clear call, values can overlap the other calls; tested in PC3 cells
Dynein confirm: dynein cargo transport inhibitors, GR-EGFP translocation, confirmation, imaging, high-content imaging, GR-EGFP cells; shares compounds with Dynein transport; 3617.4 GR-EGFP nuclear translocation imaging, dexamethasone-induced; calls only at 20 µM; hit rate 69% among 1,000;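 active = inhibition of receptor movement into the nucleus at or above a set limit in both runs, with normal cell brightness and cell count; inconclusive = limit reached in only one run, brightness and count normal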;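 note: dexamethasone at 1 µM final in well for 30 min; nuclear minus cytoplasmic GR-EGFP mean intensity difference in channel 2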
Each line names hits and unclear results; the compound was inactive in the other large screens (follow-up assays come after a bar, where shown). Only some compounds are listed: those with a hit (about 8.9% of all), similar ones and a draw of the others.

COCCCNC(=S)NNC(=O)c1csc(C)n1	none (no result: MT stabilizer, L major viab)
COc1cccc(NC(=O)C(=O)NCc2ccncc2)c1	none
N#CC12COC3(CCCCC3C1(C#N)C#N)OC2=N (stereo unspecified)	Dynein transport -5.04, HSV augment inconclusive (no result: MT stabilizer, L major viab) | Dynein confirm active
CCO/C=C1\N=C(c2ccc(F)cc2)OC1=O	HSV augment inconclusive
O=C(c1coc(=O)c(Br)c1)N1CCC(C(O)(c2ccccc2)c2ccccc2)CC1	Dynein transport -4.5 (no result: MT stabilizer, L major viab) | Dynein confirm active
CNC(=O)c1nnsc1S(=O)c1ccc(Cl)cc1 (stereo unspecified)	Dynein transport -5, L major viab 100 | Dynein confirm active
CCOC(=O)N/N=C(\C)c1ccc(-n2cnnn2)cc1	none
CCCSC1=C(C#N)C(c2ccccc2C)CC(=O)N1 (stereo unspecified)	none
N=c1n(CCN2CCCCC2)c2ccccc2n1CC(=O)c1ccc(Cl)c(Cl)c1	Dynein transport -3.6 (no result: MT stabilizer, L major viab) | Dynein confirm inactive
CCCCN(C)C1=CC2=CC(=C(C#N)C#N)CCC2CC1 (stereo unspecified)	Dynein transport -8.14, HSV augment inconclusive | Dynein confirm active
Cc1ccc(C2(CC(=O)O)CCOC(C)(C)C2)cc1 (stereo unspecified)	none
Cc1nc([N+](=O)[O-])c(Br)n1CC(=O)c1ccc(Br)cc1	Dynein transport -4.3, L major viab 98 (no result: b-catenin transl) | Dynein confirm active
CN=c1scc(-c2cccs2)n1/N=C/c1ccc(O)c(O)c1O	Dynein transport -3.64 | Dynein confirm inconclusive
Cc1occc1C(=O)NC1CCCCCC1	none
CCCCCn1c(=O)c2ccccc2n2c(CCl)nnc12	Dynein transport -6.46, L major viab 87.2 | Dynein confirm active
Cc1nc([N+](=O)[O-])c(Br)n1CC(=O)c1ccccc1	Dynein transport -5.3, L major viab 96 | Dynein confirm active
O=C1C=CC(=O)N1c1ccc(O)cc1	none (no result: MT stabilizer, L major viab) | Dynein confirm inactive
CC(C)C(=O)N1CCN(c2ccc(NC(=O)c3ccc([N+](=O)[O-])o3)cc2Cl)CC1	MT stabilizer 53, Dynein transport -4.2, L major viab 101 | Dynein confirm active
O=[N+]([O-])c1cc([N+](=O)[O-])c2cccnc2c1Oc1ccccc1O	Dynein transport -4.4 | Dynein confirm active
Cc1ccc(-c2csc(NC(=O)Cc3ccc(F)cc3)n2)o1	Dynein transport -3.91 | Dynein confirm inactive
O=C1C(=Cc2ccco2)C(=O)c2ccccc21	none
O=C(NC1CCCCC1)C1Cc2ccccc2CN1S(=O)(=O)c1ccc(F)cc1 (stereo unspecified)	none
COC(=O)c1ccccc1NC(=O)Cn1ccnc1	none (no result: b-catenin transl)
CCCCCc1cc(=O)oc2c(C(CCN3CCN(c4ccccc4)CC3)c3ccc4c(c3)OCO4)c(OC)cc(OC)c12 (stereo unspecified)	none (no result: MT stabilizer, L major viab)
CCCNC(=O)NS(=O)(=O)c1ccc(Cl)cc1	none
CCOc1ccc(-n2c(C)cc(C(=O)CCl)c2C)cc1	Dynein transport -4.8, L major viab 100 | Dynein confirm active
CC(/C=N/n1c(COc2ccccc2)n[nH]c1=S)=C\c1ccco1	Dynein transport -4 (no result: MT stabilizer, L major viab) | Dynein confirm inactive
O=C(O)c1ccc(NC2=C/C(=N/S(=O)(=O)c3ccccc3)c3ccccc3C2=O)cc1	Dynein transport -4.2, L major viab 100 | Dynein confirm active
COc1ccc(/C=N/n2cnn(Cc3ccccc3Cl)c2=S)cc1OC	none
Cn1c(=O)oc2cc(S(=O)(=O)Nc3ccc4c(c3)OCCO4)ccc21	L major viab 63 | Dynein confirm inactive
CCOC(=O)C(=Cc1ccc(-n2ccnc2)cc1)C(=O)OCC	Dynein transport -5.59, L major viab 79.2 | Dynein confirm active
O=C1C=CC2C(c3ccc4c(c3)OCO4)CC1N2Cc1ccccc1 (stereo unspecified)	Dynein transport -3.8, L major viab 99.8 | Dynein confirm active
COc1ccc(OC)c(C(=O)c2ccc(C(=O)c3cc(OC)ccc3OC)cc2)c1	none
Cc1cc(C)cc(NC(=O)COC(=O)CCCNC(=O)c2ccc(Cl)cc2)c1	none
